Values belong to the compound of their own block, whether it stands above or below them.
Key:
Histone deacetylase 1 = Histone deacetylase 1 (Homo sapiens, UniProt Q13547); test: Inhibition of HDAC1 in human RPMI-8226 cells incubated for 2 hrs by ELISA; assay type: cell-based
Procedure, shortened: (§1)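 Target levels measured by ELISA kits in RPMI-8226 cells. Cells were seeded and grown 24 h at 37 °C, then exposed 72 h to a semi-log series of concentrations. Sample was incubated 2 h at 37 °C, followed by detection reagents A and B (1 h each), TMB substrate and stop solution, with OD read at 450 nm. IC50 was taken from sigmoidal dose-response nonlinear regression of % activity.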

Histone deacetylase 2 = Histone deacetylase 2 (Homo sapiens, UniProt Q92769); test: Inhibition of HDAC2 in human RPMI-8226 cells incubated for 2 hrs by ELISA; assay type: cell-based; procedure, shortened: as §1
Histone deacetylase 2, sequence (Q92769 whole entry): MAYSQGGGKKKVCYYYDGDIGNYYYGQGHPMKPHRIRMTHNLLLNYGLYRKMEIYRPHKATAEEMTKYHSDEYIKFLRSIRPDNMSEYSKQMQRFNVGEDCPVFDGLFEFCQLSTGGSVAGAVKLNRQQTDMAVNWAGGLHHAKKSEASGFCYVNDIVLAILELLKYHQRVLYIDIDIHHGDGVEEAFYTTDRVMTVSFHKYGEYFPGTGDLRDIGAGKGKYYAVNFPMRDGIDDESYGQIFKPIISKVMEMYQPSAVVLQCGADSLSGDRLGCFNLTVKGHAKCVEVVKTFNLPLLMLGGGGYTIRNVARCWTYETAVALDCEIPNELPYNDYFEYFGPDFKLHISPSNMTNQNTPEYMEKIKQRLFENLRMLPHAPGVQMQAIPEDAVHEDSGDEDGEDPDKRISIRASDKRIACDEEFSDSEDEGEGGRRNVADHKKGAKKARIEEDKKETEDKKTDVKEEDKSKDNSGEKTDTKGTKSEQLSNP

Histone deacetylase 3 = Histone deacetylase 3 (Homo sapiens, UniProt O15379); test: Inhibition of HDAC3 in human RPMI-8226 cells incubated for 2 hrs by ELISA; assay type: cell-based; procedure, shortened: as §1
Histone deacetylase 3, sequence (O15379 whole entry): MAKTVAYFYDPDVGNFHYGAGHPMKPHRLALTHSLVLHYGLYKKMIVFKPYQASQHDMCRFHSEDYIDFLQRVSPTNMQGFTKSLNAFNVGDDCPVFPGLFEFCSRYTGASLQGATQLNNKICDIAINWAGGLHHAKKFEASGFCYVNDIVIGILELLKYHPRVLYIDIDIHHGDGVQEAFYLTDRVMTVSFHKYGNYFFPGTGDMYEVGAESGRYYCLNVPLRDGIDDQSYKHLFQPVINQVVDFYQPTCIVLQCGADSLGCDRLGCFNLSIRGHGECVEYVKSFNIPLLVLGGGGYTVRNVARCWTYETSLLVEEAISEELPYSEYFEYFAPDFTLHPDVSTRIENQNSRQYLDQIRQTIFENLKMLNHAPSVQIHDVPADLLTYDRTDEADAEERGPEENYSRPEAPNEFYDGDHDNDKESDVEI

Histone deacetylase 8 = target: T1, Histone deacetylase 8 (Homo sapiens, UniProt Q9BY41); test: Inhibition of HDAC8 in human RPMI-8226 cells incubated for 2 hrs by ELISA; assay type: cell-based; procedure, shortened: as §1
T1 sequence (Q9BY41 whole entry): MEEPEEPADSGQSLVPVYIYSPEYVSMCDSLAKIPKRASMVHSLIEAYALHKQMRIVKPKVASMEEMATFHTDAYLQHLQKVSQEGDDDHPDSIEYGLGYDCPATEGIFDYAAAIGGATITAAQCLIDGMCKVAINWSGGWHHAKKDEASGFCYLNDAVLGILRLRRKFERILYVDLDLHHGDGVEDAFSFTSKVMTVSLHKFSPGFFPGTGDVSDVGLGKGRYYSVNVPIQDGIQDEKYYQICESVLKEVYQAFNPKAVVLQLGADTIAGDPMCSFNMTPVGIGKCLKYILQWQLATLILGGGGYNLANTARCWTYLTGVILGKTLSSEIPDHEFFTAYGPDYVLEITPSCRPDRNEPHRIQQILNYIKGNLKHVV

[1] = target: Epidermal growth factor receptor (Homo sapiens, UniProt P00533); test: Inhibition of EGFR in human RPMI-8226 cells incubated for 2 hrs by ELISA; assay type: cell-based
Epidermal growth factor receptor, sequence (P00533 whole entry): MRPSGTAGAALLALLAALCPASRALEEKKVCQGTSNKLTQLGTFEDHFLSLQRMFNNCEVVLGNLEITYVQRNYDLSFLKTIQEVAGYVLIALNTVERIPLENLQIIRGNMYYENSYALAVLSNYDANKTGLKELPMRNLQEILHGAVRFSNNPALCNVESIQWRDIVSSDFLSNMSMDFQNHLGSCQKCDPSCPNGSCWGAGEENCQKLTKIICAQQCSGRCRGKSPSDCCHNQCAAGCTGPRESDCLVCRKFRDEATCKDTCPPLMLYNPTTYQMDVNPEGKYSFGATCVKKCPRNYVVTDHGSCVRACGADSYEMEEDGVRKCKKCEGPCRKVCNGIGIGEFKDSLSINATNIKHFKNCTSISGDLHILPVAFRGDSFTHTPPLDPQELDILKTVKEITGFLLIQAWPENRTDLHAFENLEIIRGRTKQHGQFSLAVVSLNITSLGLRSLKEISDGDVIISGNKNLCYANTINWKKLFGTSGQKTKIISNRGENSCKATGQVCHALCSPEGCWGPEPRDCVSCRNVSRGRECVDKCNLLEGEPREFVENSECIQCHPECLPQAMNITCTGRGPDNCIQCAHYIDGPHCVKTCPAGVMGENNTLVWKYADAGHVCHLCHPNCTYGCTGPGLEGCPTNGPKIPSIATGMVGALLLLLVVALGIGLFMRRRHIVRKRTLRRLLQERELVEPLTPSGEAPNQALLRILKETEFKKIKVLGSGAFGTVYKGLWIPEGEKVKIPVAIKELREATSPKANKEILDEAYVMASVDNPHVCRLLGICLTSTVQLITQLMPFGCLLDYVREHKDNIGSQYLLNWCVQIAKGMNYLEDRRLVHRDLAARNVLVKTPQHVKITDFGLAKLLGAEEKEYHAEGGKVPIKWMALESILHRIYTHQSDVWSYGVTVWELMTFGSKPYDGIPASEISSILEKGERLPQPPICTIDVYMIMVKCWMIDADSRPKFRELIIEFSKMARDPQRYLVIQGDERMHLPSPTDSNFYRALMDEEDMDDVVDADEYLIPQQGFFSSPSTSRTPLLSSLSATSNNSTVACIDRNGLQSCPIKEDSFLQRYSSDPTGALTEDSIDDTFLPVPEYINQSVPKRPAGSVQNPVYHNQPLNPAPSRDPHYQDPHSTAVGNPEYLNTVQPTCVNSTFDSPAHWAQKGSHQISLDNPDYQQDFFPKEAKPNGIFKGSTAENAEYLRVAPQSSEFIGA

[2] = target: Vascular endothelial growth factor receptor 2 (Homo sapiens, UniProt P35968); test: Inhibition of VEGFR2 in human RPMI-8226 cells incubated for 2 hrs by ELISA; assay type: cell-based
Vascular endothelial growth factor receptor 2, sequence (P35968 whole entry): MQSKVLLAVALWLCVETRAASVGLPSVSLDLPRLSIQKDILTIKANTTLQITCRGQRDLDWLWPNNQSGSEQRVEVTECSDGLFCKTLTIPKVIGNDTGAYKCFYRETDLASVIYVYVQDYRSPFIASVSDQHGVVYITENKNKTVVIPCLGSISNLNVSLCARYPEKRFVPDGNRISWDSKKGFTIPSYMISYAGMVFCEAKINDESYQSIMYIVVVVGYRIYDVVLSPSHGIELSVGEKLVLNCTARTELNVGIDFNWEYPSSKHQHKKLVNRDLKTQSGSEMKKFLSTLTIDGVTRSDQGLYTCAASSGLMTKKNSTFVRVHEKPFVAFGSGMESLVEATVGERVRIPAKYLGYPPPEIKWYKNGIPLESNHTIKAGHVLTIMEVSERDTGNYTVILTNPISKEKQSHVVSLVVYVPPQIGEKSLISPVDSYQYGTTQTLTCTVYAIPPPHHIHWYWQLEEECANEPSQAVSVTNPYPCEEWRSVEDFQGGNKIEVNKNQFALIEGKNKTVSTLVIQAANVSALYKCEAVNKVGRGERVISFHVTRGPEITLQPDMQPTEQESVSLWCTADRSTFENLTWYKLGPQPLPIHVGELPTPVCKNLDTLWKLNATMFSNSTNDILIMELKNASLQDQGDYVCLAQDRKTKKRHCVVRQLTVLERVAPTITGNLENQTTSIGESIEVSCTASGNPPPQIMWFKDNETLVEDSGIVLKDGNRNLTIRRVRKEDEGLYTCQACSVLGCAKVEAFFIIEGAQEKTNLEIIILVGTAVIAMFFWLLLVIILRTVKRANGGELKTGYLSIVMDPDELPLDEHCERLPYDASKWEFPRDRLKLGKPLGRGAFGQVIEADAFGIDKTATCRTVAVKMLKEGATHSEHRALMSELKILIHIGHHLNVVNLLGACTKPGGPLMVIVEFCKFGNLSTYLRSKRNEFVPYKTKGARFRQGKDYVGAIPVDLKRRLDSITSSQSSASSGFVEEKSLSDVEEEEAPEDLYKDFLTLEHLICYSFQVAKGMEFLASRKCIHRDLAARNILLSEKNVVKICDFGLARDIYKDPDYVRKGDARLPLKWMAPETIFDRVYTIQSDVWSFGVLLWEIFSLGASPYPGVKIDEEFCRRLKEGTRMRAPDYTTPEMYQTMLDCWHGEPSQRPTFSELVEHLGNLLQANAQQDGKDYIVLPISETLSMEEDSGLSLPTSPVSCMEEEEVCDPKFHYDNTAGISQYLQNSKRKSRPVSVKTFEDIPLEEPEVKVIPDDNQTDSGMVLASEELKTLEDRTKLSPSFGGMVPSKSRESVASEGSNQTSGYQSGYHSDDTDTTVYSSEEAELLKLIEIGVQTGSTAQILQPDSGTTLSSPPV

Tubulin = test: Inhibition of Tubulin in human RPMI-8226 cells incubated for 2 hrs by ELISA; assay type: cell-based; procedure, shortened: as §1
RPMI-8226 [3] = test: Induction of ROS accumulation in human RPMI-8226 cells incubated for 2 hrs by ELISA (reference value: 26.06 +/- […]); assay type: functional
RPMI-8226 [4] = test: Induction of apoptosis in human RPMI-8226 cells assessed as BAX level incubated for 24 hrs by ELISA (reference value: 56 +/- […]); assay type: functional
RPMI-8226 [5] = test: Induction of apoptosis in human RPMI-8226 cells assessed as Bcl-2 level incubated for 24 hrs by ELISA (reference value: 4.857 +/- […]); assay type: functional
RPMI-8226 [6] = test: Induction of apoptosis in human RPMI-8226 cells assessed as PARP-1 level incubated for 24 hrs by ELISA (reference value: 0.151 +/- […]); assay type: functional
RPMI-8226 [7] = test: Induction of apoptosis in human RPMI-8226 cells assessed as Caspase-3 level incubated for 24 hrs by ELISA (reference value: 35.3 pg/ml); assay type: functional
RPMI-8226 [8] = test: Induction of apoptosis in human RPMI-8226 cells assessed as Caspase-7 level incubated for 24 hrs by ELISA (reference value: 0.359 +/- 0.016 ng/ml); assay type: functional
RPMI-8226 [9] = test: Induction of apoptosis in human RPMI-8226 cells assessed as Caspase-9 level incubated for 24 hrs by ELISA (reference value: 1.63 +/- […]); assay type: functional

Histone deacetylase 1, sequence (Q13547 whole entry): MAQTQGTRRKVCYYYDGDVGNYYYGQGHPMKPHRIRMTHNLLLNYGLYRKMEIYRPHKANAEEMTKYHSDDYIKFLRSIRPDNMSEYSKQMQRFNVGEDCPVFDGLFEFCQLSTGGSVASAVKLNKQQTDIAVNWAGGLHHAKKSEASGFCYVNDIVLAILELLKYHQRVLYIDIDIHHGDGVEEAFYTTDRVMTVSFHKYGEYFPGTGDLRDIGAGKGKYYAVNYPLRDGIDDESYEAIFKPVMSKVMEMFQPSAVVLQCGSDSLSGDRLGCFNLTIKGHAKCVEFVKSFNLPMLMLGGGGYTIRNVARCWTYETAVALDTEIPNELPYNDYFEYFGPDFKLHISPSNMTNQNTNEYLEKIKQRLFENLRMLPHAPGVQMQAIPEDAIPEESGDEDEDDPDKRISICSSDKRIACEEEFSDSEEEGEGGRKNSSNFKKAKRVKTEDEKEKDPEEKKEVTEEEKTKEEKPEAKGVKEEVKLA

IC50 (Histone deacetylase 1): 1530 nM | IC50 (Histone deacetylase 2): 2900 nM | IC50 (Histone deacetylase 3): 3000 nM | IC50 (Histone deacetylase 8): 47 nM | IC50 [1]: 36 nM | IC50 [2]: 388 nM | IC50 (Tubulin): 9.77 nM
Structure (SMILES): COc1ccc(/C=C/C(=O)c2nnn(-c3ccc(Cl)cc3)c2C)cc1OC

IC50 (Histone deacetylase 1): 620 nM | IC50 (Histone deacetylase 2): 800 nM | IC50 (Histone deacetylase 3): 1180 nM | IC50 (Histone deacetylase 8): 72 nM
Structure (SMILES): CC(C)C[C@H](NC(=O)[C@H](Cc1ccccc1)NC(=O)c1cnccn1)B(O)O [BORTEZOMIB]

Structure (SMILES): COc1cc2ncnc(Nc3ccc(F)c(Cl)c3)c2cc1OCCCN1CCOCC1 [GEFITINIB]
Activity (RPMI-8226 [3]): 80.92 pg/mL

Structure (SMILES): CN[C@@H]1C[C@H]2O[C@@](C)([C@@H]1OC)n1c3ccccc3c3c4c(c5c6ccccc6n2c5c31)C(=O)NC4 [STAUROSPORINE]
Activity (RPMI-8226 [4]): 336.16 pg/mL | Activity (RPMI-8226 [5]): 0.4081 ng/mL | Activity (RPMI-8226 [6]): 0.245 ng/mL | Activity (RPMI-8226 [7]): 449.8 pg/mL | Activity (RPMI-8226 [8]): 1.508 ng/mL | Activity (RPMI-8226 [9]): 24.97 ng/mL
